Active and inactive are the calls of the source. The rule behind the calls is not given here.

From ChEMBL document CHEMBL5154715, “Phenolic Lipids Derived from Cashew Nut Shell Liquid to Treat Metabolic Diseases” (J Med Chem, 2022) come the findings set out here.

Data set [1] deals with Danio rerio. Briefly: In vivo agonist activity at human GFP-tagged PPARalpha in transgenic zebrafish assessed as increase in GFP expression in yolk sac at 1.5 uM measured after 14 hrs by microscopy.
Data set [2] deals with Danio rerio. Briefly: In vivo agonist activity at human GFP-tagged PPARalpha in transgenic zebrafish assessed as increase in GFP expression in heart at 1.5 uM measured after 14 hrs by microscopy.
In data set [3] the test system is Danio rerio. Briefly: In vivo agonist activity at human GFP-tagged PPARalpha in transgenic zebrafish assessed as increase in GFP expression in muscle at 1.5 uM measured after 14 hrs by microscopy.
Data set [4] relates to Danio rerio. Briefly: In vivo agonist activity at human GFP-tagged PPARalpha in transgenic zebrafish assessed as increase in GFP expression in brain at 1.5 uM measured after 14 hrs by microscopy.
Data set [5] has as its target T1, Peroxisome proliferator-activated receptor gamma (Mus musculus) (UniProt P37238).
T1 sequence (whole entry): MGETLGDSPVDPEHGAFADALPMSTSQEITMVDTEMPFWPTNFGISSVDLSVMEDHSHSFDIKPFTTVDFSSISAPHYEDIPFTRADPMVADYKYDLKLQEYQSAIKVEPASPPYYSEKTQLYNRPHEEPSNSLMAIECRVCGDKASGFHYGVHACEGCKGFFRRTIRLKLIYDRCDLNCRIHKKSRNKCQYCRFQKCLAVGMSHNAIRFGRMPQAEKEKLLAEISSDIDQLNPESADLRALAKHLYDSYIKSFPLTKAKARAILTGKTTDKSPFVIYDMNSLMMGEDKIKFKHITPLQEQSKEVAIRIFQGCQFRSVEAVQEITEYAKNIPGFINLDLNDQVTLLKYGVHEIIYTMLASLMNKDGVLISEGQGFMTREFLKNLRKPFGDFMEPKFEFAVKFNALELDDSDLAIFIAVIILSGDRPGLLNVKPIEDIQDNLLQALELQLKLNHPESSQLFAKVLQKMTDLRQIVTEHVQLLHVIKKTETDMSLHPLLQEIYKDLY
Briefly: Agonist activity at human PPARgamma in mouse 3T3-L1 cells assessed as induction of Adipoq-mRNA expression at 25 uM incubated for 11 days by quantitative real-time PCR analysis. The following applies: filed as agonist, time 11.0 day. (In general: Real-time PCR tracks product formation cycle by cycle.)

Data set [6] has as its system Danio rerio. Briefly: In vivo agonist activity at human GFP-tagged PPARalpha in transgenic zebrafish assessed as increase in GFP expression in yolk sac at 0.5 uM measured after 14 hrs by microscopy.
Data set [7] relates to Danio rerio. Briefly: In vivo agonist activity at human GFP-tagged PPARalpha in transgenic zebrafish assessed as increase in GFP expression in muscle at 0.5 uM measured after 14 hrs by microscopy.
The target in data set [8] is T1, Peroxisome proliferator-activated receptor gamma (Mus musculus). Briefly: Agonist activity at human PPARgamma in mouse 3T3-L1 cells assessed as induction of Glut4 mRNA expression at 25 uM incubated for 11 days by quantitative real-time PCR analysis. The settings on record: filed as agonist, time 11.0 day.
The nature of data set [9]: Tmax in C57BL/6 mouse at 40 mg/kg, ip […] by LC-MS/MS analysis. It is filed as ADME, organism-based. The following applies: in vivo.
Data set [10] can be described thus: Elimination rate constant in C57BL/6 mouse at 40 mg/kg, ip measured upto 24 hrs by LC-MS/MS analysis. It is filed as ADME, organism-based. The settings on record: in vivo. Summed up: (§1)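 Single IP dose in 5% DMSO/5% Tween-80/90% saline to WT male C57Bl/6 mice, 7–10 months old; n = 4 per time point. Saphenous sampling at 0.08–0.5 h, then terminal trunk blood at 1–6 h. Plasma extracted with methanol plus internal standard and analyzed by LC-MS/MS; mean ± SEM.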

A short description of data set [11]: AUC (0 to infinity) in C57BL/6 mouse at 40 mg/kg, ip measured upto 24 hrs by LC-MS/MS analysis. The format is ADME, organism-based. Also on record: time < 24 hrs, dose 40 mg/kg, route ip. The settings on record: in vivo. Summed up:
as §1

A short description of data set [12]: Terminal half life in C57BL/6 mouse at 100 mg/kg, po measured upto 24 hrs by LC-MS/MS analysis. It is filed as ADME, organism-based. The following applies: in vivo, read-out: beta t1/2 (converted). Summed up:
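Single oral dose given in peanut butter pellets to WT male C57Bl/6 mice acclimated 7 days to drug-free pellets; n = 4 per time point. Saphenous blood at 0.25–2 h, terminal collection at 4–38 h. Plasma extracted with methanol containing internal standard, LC-MS/MS with negative-ion ESI MRM. Parameters reported as mean ± SEM; Frel is oral vs IP.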

A short description of data set [13]: AUC (0 to infinity) in C57BL/6 mouse at 100 mg/kg, po […] by LC-MS/MS analysis. The settings on record: in vivo. Also on record: dose 100 mg/kg, route po. The format is ADME, organism-based.
The target of data set [14] is T2, Peroxisome proliferator-activated receptor alpha (Mus musculus) (UniProt P23204).
T2 sequence (whole entry): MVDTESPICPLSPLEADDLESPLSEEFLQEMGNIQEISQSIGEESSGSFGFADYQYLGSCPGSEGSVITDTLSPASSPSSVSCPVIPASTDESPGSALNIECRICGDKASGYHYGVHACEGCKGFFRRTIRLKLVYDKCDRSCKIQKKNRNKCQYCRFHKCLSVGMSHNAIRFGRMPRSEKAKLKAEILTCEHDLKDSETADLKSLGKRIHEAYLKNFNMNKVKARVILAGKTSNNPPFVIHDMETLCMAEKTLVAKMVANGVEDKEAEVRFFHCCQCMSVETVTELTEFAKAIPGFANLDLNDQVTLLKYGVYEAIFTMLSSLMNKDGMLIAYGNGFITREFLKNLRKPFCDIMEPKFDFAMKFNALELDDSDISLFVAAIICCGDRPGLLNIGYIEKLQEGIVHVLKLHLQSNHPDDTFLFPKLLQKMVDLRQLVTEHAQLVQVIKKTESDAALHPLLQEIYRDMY
Briefly: Agonist activity at human PPARalpha in mouse hepatocytes assessed as induction of cd36 mRNA expression at 50 uM incubated for 16 hrs by quantitative real-time PCR analysis. The following applies: Hepatocyte, filed as agonist. The format is cell-based. Summed up:
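Collagenase-perfused mouse primary hepatocytes from WT mice, plated 2 h in attachment medium, overnight in M199 with 5% charcoal-stripped FBS and 1 nM insulin. Treated next day in serum-free M199 with 50 μM compound for 16 h. RNA qPCR (SYBR Green), comparative Ct method.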

In data set [15] the test system is Danio rerio. The data set is described as follows: In vivo agonist activity at human GFP-tagged PPARalpha in transgenic zebrafish assessed as increase in GFP expression in heart at 0.5 uM measured after 14 hrs by microscopy.
A short description of data set [16]: Relative bioavailability in C57BL/6 mouse at 100 mg/kg […] by LC-MS/MS analysis. The settings on record: in vivo. The format is ADME, organism-based.
The nature of data set [17]: Elimination rate constant in C57BL/6 mouse at 100 mg/kg, po […] by LC-MS/MS analysis. It is filed as ADME, organism-based. The settings on record: in vivo.
Data set [18] relates to Danio rerio. Briefly: In vivo agonist activity at human GFP-tagged PPARalpha in transgenic zebrafish assessed as increase in GFP expression in brain at 0.7 uM measured after 14 hrs by microscopy.

For `CCCCCCCCCCCCCCCc1cccc(OC(C)=O)c1C(=O)O`, the outcome with Danio rerio [1], in the data set on Danio rerio [2], with Danio rerio [3] and in the data set on Danio rerio [4] was Active.

For orientation: Tmax means the time at which the peak concentration occurs. As usually defined, the AUC(0-inf) is the area under the concentration-time curve extrapolated to infinity. High values mean high exposure, low ones low exposure. The term bioavailability denotes the share of a dose that reaches the circulation, judged against a reference dose that is usually intravenous. Read a high bioavailability as much systemic uptake. As to `CCCCCCCCCCCCCCCc1cccc(OC(C)(C)C(=O)O)c1`, the outcome (in [5]; in the data set with Danio rerio [6]; in the data set with Danio rerio [7]; in data set [8]; in [14]; in the data set on Danio rerio [15]) was Active. Besides, the Tmax in [9] came out at 0.5 h. The compound also had a k el at 24 h in data set [10] of 4.83e-05 s⁻¹. For the same compound, the AUC(0-inf) in data set [11] came out at 748 µg·h/mL; in data set [13], 717 µg·h/mL. For the same compound, the half-life in data set [12] was 2.3 h. Moreover, the bioavailability in [16] amounted to 38%. Further, in data set [17], the k el is 8.28e-05 s⁻¹.

`CCCCCC/C=C\CCCCCCCc1cccc(OC(C)(C)C(=O)O)c1`: in the data set with Danio rerio [18], the result was Active.
